According to ChEMBL document CHEMBL4118248, “Small Molecule Proprotein Convertase Subtilisin/Kexin Type 9 (PCSK9) Inhibitors: Hit to Lead Optimization of Systemic Agents” (J Med Chem, 2018):
pIC50, pKi: −log10 of the molar value.

What was measured:
[1] = Intrinsic clearance in human liver microsomes; type: ADME, microsome; details: read-out: CLH
Rattus norvegicus [2] = assay: Toxicity in Crl:CD(SD) rat assessed as discolored/mottled liver at 50 mg/kg/day, po daily via gavage for 14 days measured on day 15 post last dose; type: organism-based; details: in vivo, 336 h
Procedure, shortened: (§1)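 Male rats, 5 per group, given vehicle or compound at 50 mg/kg/day by oral gavage for 14 days. Mortality, clinical signs and hematology monitored throughout. Necropsy on day 15 with microscopy of bone marrow, ileum, duodenum, jejunum and liver. Toxicokinetics at 1, 3, 6 and 24 h post-dose on day 14.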

[3] = Lipophilicity, log D of the compound by shake flask method; type: physicochemical; details: octanol/water
Procedure, shortened: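 LogD measured by the shake-flask method.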

Bone marrow cell = assay: Cytotoxicity against rat bone marrow cells assessed as reduction in cell viability after 72 hrs by CellTiter-Glo assay; type: cell-based
Rattus norvegicus [4] = assay: Toxicity in Crl:CD(SD) rat assessed as single cell necrosis in crypt cells in ileum at 50 mg/kg/day, po daily via gavage for 14 days measured on day 15 post last dose; type: organism-based; details: in vivo, 336 h
Rattus norvegicus [5] = assay: Toxicity in Crl:CD(SD) rat assessed as hepatocyte vacuolation at 50 mg/kg/day, po daily via gavage for 14 days measured on day 15 post last dose; type: organism-based; details: in vivo, 336 h; procedure, shortened: as §1
[6] = Intrinsic clearance in rat liver microsomes; type: ADME, microsome; details: read-out: CLH
[7] = target: T1, Voltage-gated inwardly rectifying potassium channel KCNH2 (Homo sapiens, UniProt Q12809); assay: Inhibition of dofetilide binding to human ERG by fluorescence polarization assay
T1 sequence (Q12809 whole entry, the tested form may be a part): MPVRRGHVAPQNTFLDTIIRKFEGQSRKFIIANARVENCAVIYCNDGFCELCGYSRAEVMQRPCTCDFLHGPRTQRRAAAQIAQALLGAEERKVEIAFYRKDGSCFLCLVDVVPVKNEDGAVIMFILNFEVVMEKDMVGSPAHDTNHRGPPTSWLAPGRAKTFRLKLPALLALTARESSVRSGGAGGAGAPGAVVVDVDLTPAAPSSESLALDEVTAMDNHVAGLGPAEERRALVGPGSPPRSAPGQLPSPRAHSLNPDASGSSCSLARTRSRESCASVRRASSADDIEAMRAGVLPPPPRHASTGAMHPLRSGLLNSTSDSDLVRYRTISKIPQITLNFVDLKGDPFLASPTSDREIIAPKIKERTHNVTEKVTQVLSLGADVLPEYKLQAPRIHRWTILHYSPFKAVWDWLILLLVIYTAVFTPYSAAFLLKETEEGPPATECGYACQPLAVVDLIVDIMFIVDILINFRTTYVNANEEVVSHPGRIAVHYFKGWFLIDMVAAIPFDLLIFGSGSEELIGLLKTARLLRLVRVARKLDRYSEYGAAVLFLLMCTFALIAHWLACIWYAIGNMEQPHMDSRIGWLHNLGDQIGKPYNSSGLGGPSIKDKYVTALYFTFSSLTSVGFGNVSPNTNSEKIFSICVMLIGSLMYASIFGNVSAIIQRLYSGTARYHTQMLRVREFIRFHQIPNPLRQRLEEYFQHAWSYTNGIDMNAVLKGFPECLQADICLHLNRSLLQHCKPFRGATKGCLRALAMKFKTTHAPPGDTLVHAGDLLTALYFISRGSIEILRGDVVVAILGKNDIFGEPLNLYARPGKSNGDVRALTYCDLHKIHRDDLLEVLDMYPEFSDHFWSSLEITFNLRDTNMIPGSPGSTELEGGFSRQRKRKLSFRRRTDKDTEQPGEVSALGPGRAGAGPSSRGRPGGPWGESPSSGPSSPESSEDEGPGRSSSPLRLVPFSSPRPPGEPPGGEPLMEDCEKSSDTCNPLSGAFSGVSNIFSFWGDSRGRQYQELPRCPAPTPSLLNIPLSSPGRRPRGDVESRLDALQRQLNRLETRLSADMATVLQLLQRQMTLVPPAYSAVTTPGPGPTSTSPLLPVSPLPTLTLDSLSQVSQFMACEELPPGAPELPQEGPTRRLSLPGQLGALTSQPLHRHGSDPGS

80S Ribosome [8] = assay: Binding affinity to 80S ribosome in human HuH7 cells harboring pCMV-truncated human PCSK9 (1 to 152 residues)-proLuc assessed as inhibition of PCSK9 mRNA translation after overnight incubation by luciferase reporter gene assay; type: cell-based; details: huh-7
Procedure, shortened: (§2)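 Huh7 cells stably carry human PCSK9 prodomain (aa 1-152) fused to firefly luciferase (aa 2-550) in pcDNA3.1, kept under 900 µg/mL Geneticin. Plated 10,000/well in phenol red-free DMEM/10% FBS and left 4 h, then compound added (top final 20 µM, 0.5% DMSO). Incubated overnight at 37 °C, luminescence read with SteadyGlo.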

80S Ribosome [9] = assay: Binding affinity to 80S ribosome in human HuH7 cells assessed as inhibition of PCSK9 mRNA translation after overnight incubation by ELISA; type: cell-based; details: huh-7
Procedure, shortened: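 Huh7 cells kept in high-glucose DMEM, 10% BSA-free FBS, 2 mM L-glutamine, pen/strep at 37 °C, 5% CO2. Plated 7,500/well with compound or vehicle and incubated overnight (16-20 h). Secreted PCSK9 in the medium read by AlphaLISA: two antibodies to different mature-PCSK9 epitopes, biotinylated antibody 3 nM final, acceptor beads 10 µg/mL, 0.5 h rt; streptavidin donor beads 40 µg/mL, 1 h rt.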

[10] = target: T1, Voltage-gated inwardly rectifying potassium channel KCNH2; assay: Inhibition of human ERG by patch clamp method
Rattus norvegicus [11] = assay: In vivo drugmetabolism in rat assessed as (R)-N-(3-Chloropyridin-2-yl)-4-(6-(methylamino)pyrazin-2-yl)-N-(piperidin-3-yl)benzamide formation; type: ADME, organism-based
Rhesus monkey = assay: In vivo drugmetabolism in non-human primate assessed as (R)-N-(3-Chloropyridin-2-yl)-4-(6-(methylamino)pyrazin-2-yl)-N-(piperidin-3-yl)benzamide formation; type: ADME, organism-based, Macaca mulatta
[12] = target: T2, 80S Ribosome (Homo sapiens) (UniProt P08865+P42677+P62753+P15880+P23396+P61247+P62701+P22090+P46782+P62081+P62241+P46781+P46783+P62280+P25398+P62277+P62263+P62841+P62244+P62249+P08708+P62269+P39019+P60866+P63220+P62266+P62847+P62851+P62854+P62979+P62857+P62273+P62861+P39023+P36578+P46777+Q02878+P18124+P62424+P62917+P32969+P27635+P62906+P62913+P30050+P26373+P40429+P50914+P61313+P18621+Q07020+Q02543+P84098+P46778+P35268+P62829+P62750+P83731+P61254+P61353+P46776+P46779+P47914+P62888+P62899+P62910+P49207+P42766+P18077+Q9Y3U8+P83881+P61927+P61513+P63173+P62891+P62945+P05388+P05386); assay: Binding affinity to 80S ribosome in human HuH7 cells harboring pCMV-truncated human PCSK9 (1 to 152 residues)-proLuc assessed as inhibition of PCSK9 mRNA translation at 20 uM after overnight incubation by luciferase reporter gene assay relative to control; type: cell-based; details: Huh-7; procedure, shortened: as §2
[13] = target: T2, 80S Ribosome (Homo sapiens); assay: Binding affinity to 80S ribosome in human HuH7 cells assessed as inhibition of PCSK9 mRNA translation at 20 uM after overnight incubation by ELISA relative to control; type: cell-based; details: Huh-7
[14] = Apparent permeability in RRCK cells; type: ADME, cell-based, Canis lupus familiaris, MDCKII-LE; details: dog, MDCK
Procedure, shortened: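 Passive permeability measured in RRCK cells, a modified Madin-Darby canine kidney line; Papp reported in 10^-6 cm/s.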

[15] = Fraction unbound in rat plasma; type: ADME, cell-free
Procedure, shortened: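 Unbound fraction measured in rat plasma.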

Cytochrome P450 2D6 = Cytochrome P450 2D6 (Homo sapiens, UniProt P10635); assay: Inhibition of CYP2D6 (unknown origin); type: ADME
Sequence of Cytochrome P450 2D6 (P10635 whole entry): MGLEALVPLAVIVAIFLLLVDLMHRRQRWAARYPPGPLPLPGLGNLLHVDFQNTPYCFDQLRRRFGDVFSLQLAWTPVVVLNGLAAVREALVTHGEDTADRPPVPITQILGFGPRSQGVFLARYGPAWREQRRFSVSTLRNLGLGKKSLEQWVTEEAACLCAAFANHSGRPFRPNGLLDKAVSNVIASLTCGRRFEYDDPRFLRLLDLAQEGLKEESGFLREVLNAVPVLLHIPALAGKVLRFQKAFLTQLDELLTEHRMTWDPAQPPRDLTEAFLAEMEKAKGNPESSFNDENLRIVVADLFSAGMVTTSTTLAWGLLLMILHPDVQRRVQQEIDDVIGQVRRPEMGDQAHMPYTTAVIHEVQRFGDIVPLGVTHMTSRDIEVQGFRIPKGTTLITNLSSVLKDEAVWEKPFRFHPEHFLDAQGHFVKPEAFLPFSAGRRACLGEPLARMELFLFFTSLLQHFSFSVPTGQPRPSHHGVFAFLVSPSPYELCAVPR
Procedure, shortened: (§3)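 Inhibition of CYP1A2, 2D6, 2C9 and 3A4 reported as IC50, or as percent inhibition at 3 µM.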

[16] = Permeability from basolateral to apical side in MDCK cells harboring MDR1; type: ADME, cell-based, Canis lupus familiaris; details: dog, read-out: permeability
Procedure, shortened: (§4)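 Bidirectional permeability across MDR1-transfected MDCK monolayers, apical-to-basolateral and basolateral-to-apical; Papp reported in 10^-6 cm/s.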

[17] = Permeability from apical to basolateral side in MDCK cells harboring MDR1; type: ADME, cell-based, Canis lupus familiaris; details: dog, read-out: permeability; procedure, shortened: as §4
Cytochrome P450 1A2 = target: T3, Cytochrome P450 1A2 (Homo sapiens, UniProt P05177); assay: Inhibition of CYP1A2 (unknown origin); type: ADME; procedure, shortened: as §3
T3 sequence (P05177 whole entry): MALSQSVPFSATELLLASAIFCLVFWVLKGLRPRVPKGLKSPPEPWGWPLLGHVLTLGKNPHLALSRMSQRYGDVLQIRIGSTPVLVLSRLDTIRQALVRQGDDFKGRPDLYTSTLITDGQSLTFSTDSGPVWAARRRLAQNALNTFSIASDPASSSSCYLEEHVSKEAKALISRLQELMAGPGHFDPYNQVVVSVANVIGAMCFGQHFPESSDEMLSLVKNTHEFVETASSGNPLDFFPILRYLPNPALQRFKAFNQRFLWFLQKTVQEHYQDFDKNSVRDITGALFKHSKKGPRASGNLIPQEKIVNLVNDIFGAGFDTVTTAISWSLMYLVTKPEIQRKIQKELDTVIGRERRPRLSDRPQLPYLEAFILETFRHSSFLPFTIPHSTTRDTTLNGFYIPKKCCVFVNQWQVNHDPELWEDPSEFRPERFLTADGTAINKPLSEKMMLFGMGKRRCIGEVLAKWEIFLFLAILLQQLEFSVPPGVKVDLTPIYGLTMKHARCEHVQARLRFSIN

Cytochrome P450 2C9 = Cytochrome P450 2C9 (Homo sapiens, UniProt P11712); assay: Inhibition of CYP2C9 (unknown origin); type: ADME; procedure, shortened: as §3
Sequence of Cytochrome P450 2C9 (P11712 whole entry): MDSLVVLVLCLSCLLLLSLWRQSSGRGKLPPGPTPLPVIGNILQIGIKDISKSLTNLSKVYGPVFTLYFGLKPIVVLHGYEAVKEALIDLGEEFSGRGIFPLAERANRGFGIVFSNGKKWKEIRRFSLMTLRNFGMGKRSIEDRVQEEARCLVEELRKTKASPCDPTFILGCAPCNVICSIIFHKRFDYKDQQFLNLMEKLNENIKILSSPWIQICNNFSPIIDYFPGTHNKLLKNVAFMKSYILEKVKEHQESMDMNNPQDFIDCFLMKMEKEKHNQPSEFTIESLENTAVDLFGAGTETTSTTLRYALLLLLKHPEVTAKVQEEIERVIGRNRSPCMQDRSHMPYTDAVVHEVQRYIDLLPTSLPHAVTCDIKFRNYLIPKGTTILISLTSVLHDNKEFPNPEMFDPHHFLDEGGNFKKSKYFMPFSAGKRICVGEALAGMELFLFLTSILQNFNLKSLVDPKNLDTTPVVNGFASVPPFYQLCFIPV

Cytochrome P450 3A4 = Cytochrome P450 3A4 (Homo sapiens, UniProt P08684); assay: Inhibition of CYP3A4 (unknown origin); type: ADME; procedure, shortened: as §3
Sequence of Cytochrome P450 3A4 (P08684 whole entry, the tested form may be a part): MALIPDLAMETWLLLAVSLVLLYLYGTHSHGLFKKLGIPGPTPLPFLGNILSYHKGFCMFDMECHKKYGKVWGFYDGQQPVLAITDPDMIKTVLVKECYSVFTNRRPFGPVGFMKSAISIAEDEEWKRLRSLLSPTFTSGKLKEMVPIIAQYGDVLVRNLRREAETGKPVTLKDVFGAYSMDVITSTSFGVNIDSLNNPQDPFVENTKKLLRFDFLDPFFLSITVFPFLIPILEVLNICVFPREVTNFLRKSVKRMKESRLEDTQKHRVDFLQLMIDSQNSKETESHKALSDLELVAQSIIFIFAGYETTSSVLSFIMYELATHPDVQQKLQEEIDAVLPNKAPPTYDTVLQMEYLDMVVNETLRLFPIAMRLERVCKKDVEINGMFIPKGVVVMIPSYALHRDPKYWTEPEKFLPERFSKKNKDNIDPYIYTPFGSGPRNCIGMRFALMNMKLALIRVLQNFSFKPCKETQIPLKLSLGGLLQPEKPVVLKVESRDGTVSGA

[18] = Selectivity index, ratio of IC50 for cytotoxicity against rat bone marrow cells to IC50 for 80S ribosome in human HuH7 cells harboring pCMV-truncated human PCSK9 (1 to 152 residues)-proLuc; type: toxicity, cell-based; details: read-out: Ratio IC50
CYP1A2 = target: T4, CYP1A2 (Homo sapiens, UniProt P05177); assay: Inhibition of CYP1A2 (unknown origin) at 3 uM relative to control; type: ADME; procedure, shortened: as §3
T4 sequence (P05177 whole entry): T3 sequence (P05177 whole entry)

CYP2C9 = CYP2C9 (Homo sapiens, UniProt P11712); assay: Inhibition of CYP2C9 (unknown origin) at 3 uM relative to control; type: ADME; procedure, shortened: as §3
Sequence of CYP2C9 (P11712 whole entry): as the sequence (P11712 whole entry) above

CYP2D6 = CYP2D6 (Homo sapiens, UniProt P10635); assay: Inhibition of CYP2D6 (unknown origin) at 3 uM relative to control; type: ADME; procedure, shortened: as §3
Sequence of CYP2D6 (P10635 whole entry): as the sequence (P10635 whole entry) above

CYP3A4 = CYP3A4 (Homo sapiens, UniProt P08684); assay: Inhibition of CYP3A4 (unknown origin) at 3 uM relative to control; type: ADME; procedure, shortened: as §3
Sequence of CYP3A4 (P08684 whole entry): as the sequence (P08684 whole entry, the tested form may be a part) above

| Structure (SMILES) | microsomal CLint [1] [µL/min/mg] | logD [3] | pIC50 (Bone marrow cell) | microsomal CLint [6] [µL/min/mg] | pKi [7] | pIC50 (80S Ribosome [8]) | pIC50 (80S Ribosome [9]) | other results |
| --- | --- | --- | --- | --- | --- | --- | --- | --- |
| Cc1cnc2c(c1)nnn2-c1ccc(C(=O)N(c2ncccc2Cl)[C@@H]2CCCNC2)cc1 | 8.8 | 1.2 | < 4.71 | 16.5 | 5.48 | 6.39 | 6.11 | Activity (Rattus norvegicus [2]): Toxic; Activity (Rattus norvegicus [4]): Non-Toxic; Activity (Rattus norvegicus [5]): Toxic |
| CN(C)c1cncc(-c2ccc(C(=O)N(c3ncccc3Cl)[C@@H]3CCCNC3)cc2)n1 | 18.2 | 1.37 | 4.52 | – | 4.85 | – | 5.53 | pIC50 [10]: 4.36; Drug metabolism (Rattus norvegicus [11]): Metabolite_Detected; Drug metabolism (Rhesus monkey): Metabolite_Notdetected |
| O=C(c1ccc(-n2nnc3cccnc32)cc1)N(c1ncccc1Cl)[C@H]1CCCNC1 | – | – | < 4.70 | – | – | – | – | Activity (Rattus norvegicus [2]): Toxic; Activity (Rattus norvegicus [4]): Non-Toxic; inhibition [12]: 61%; inhibition [13]: 24% |
| O=C(c1ccc(-n2nnc3cccnc32)cc1)N(c1nccc2ccccc12)[C@@H]1CCCNC1 | 21.8 | 1.4 | – | – | 4.80 | 6.41 | 6.05 | – |
| CNc1cncc(-c2ccc(C(=O)N(c3ncccc3Cl)[C@@H]3CCCNC3)cc2)n1 | 8.7 | 1.07 | 4.71 | – | 4.42 | – | 5.51 | – |
| O=C(c1ccc(-c2ccccc2)cc1)N(c1nccc2ccccc12)[C@@H]1CCCNC1 | 10.7 | 2.5 | – | 57.7 | 5.66 | – | – | inhibition [12]: 54%; inhibition [13]: 39% |
| O=C(c1ccc(-n2nnc3cccnc32)cn1)N(c1ncccc1Cl)[C@@H]1CCCNC1 | < 8 | 0.3 | < 4.90 | 15.3 | 4.54 | 6.15 | 5.84 | Activity (Rattus norvegicus [2]): Toxic; Activity (Rattus norvegicus [4]): Non-Toxic |
| Cc1cncc(-c2ccc(C(=O)N(c3ncccc3Cl)[C@@H]3CCCNC3)cc2)n1 | < 8 | 0.8 to 1.37 | 4.36 | – | 4.42 | – | 5.55 | Papp [14]: 10.5 ×10⁻⁶ cm/s; pIC50 [10]: 4.22; fraction unbound [15]: 0.41; pIC50 (Cytochrome P450 2D6): < 4.52; Papp B→A [16]: 20 ×10⁻⁶ cm/s; Papp A→B [17]: 0.7 ×10⁻⁶ cm/s; pIC50 (Cytochrome P450 1A2): < 4.52; pIC50 (Cytochrome P450 2C9): < 4.52; pIC50 (Cytochrome P450 3A4): < 4.52 |
| Cc1ccc2nnn(-c3ccc(C(=O)N(c4ncccc4Cl)[C@@H]4CCCNC4)cc3)c2n1 | 9 | 1.2 | 6.00 | 38.5 | 4.47 | 6.35 | 6.05 | selectivity ratio [18]: 2 |
| O=C(c1ccc(-c2cnccn2)cc1)N(c1nccc2ccccc12)[C@@H]1CCCNC1 | 11 | 0.7 | < 4.70 | 123 | < 4.40 | 5.37 | 5.03 | – |
| Cn1cc(-c2ccc(C(=O)N(c3nccc4ccccc34)[C@@H]3CCCNC3)cc2)cn1 | 13.3 | 0.9 | 5.54 | – | 4.80 | 5.97 | 5.62 | – |
| O=C(c1ccc(-c2cnn3cccnc23)cc1)N(c1nccc2ccccc12)[C@@H]1CCCNC1 | 14.5 | 1.1 | 5.85 | 31.2 | 5.27 | 6.16 | 5.89 | – |
| O=C(c1ccc(-n2nnc3cccnc32)nc1)N(c1ncccc1Cl)[C@@H]1CCCNC1 | < 8 | 0.1 | – | 14.7 | 4.90 | 5.39 | 5.03 | – |
| COc1ccc(CCC(=O)N(c2nccc3ccccc23)[C@@H]2CCCNC2)cc1 | 20.6 | 1.1 | < 4.70 | > 510 | 4.89 | 5.58 | 5.08 | inhibition at 3 µM (CYP1A2): < 20%; Papp [14]: 5.4 ×10⁻⁶ cm/s; inhibition at 3 µM (CYP2C9): < 20%; inhibition at 3 µM (CYP2D6): < 20%; inhibition at 3 µM (CYP3A4): < 20% |
